From ChEMBL document CHEMBL1152462, “Betulinic acid derivatives that target gp120 and inhibit multiple genetic subtypes of human immunodeficiency virus type 1” (Antimicrob Agents Chemother, 2008)
The source made the active and inactive calls. No cut-off for these calls is given here.

Experiments:
[1] = test system: Human immunodeficiency virus 1; assay: Antiviral activity against HIV1 Du123.6 infected in human TZM-b1 cells assessed as inhibition of viral infection after 2 days postinfection by luciferase reporter gene assay; type: functional, organism-based; settings: Human immunodeficiency virus 1, Du123.6, TZM-b1, 48 h
How it was run: (§1)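 Single-round infection of TZM-bl cells with 200 TCID50 of virus in the presence of varying compound concentrations, top concentration 15 µM. After 2 days, medium was removed and Bright-Glo reagent added to read luminescence. IC50 is the concentration giving 50% reduction in luciferase RLU relative to virus-control wells.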

[2] = Cytotoxicity against human TZM-bl cells at 15 uM after 2 days by trypan blue exclusion assay; type: cell-based; settings: 48 h
[3] = test system: Human immunodeficiency virus 1; assay: Antiviral activity against HIV1 TRO.11 infected in human TZM-b1 cells assessed as inhibition of viral infection after 2 days postinfection by luciferase reporter gene assay; type: functional, organism-based; settings: Human immunodeficiency virus 1, TRO.11, TZM-b1, 48 h; how it was run: as §1
[4] = test system: Human immunodeficiency virus 1; assay: Antiviral activity against HIV1 Q461.e2 infected in human TZM-b1 cells assessed as inhibition of viral infection after 2 days postinfection by luciferase reporter gene assay; type: functional, organism-based; settings: Human immunodeficiency virus 1, Q461.e2, TZM-b1, 48 h; how it was run: as §1
[5] = test system: Human immunodeficiency virus 1; assay: Antiviral activity against HIV1 CAP.2.00.G3 infected in human TZM-b1 cells assessed as inhibition of viral infection after 2 days postinfection by luciferase reporter gene assay; type: functional, organism-based; settings: Human immunodeficiency virus 1, CAP.2.00.G3, TZM-b1, 48 h; how it was run: as §1
[6] = test system: Human immunodeficiency virus 1; assay: Inhibition of V3-speciifc monoclonal antibody […] binding to HIV1 Ba-L gp120 by ELISA-based competitive binding assay
[7] = test system: Human immunodeficiency virus 1; assay: Antiviral activity against HIV1 NL4-3 infected in human TZM-b1 cells assessed as inhibition of viral infection after 2 days postinfection by luciferase reporter gene assay; type: functional, organism-based; settings: Human immunodeficiency virus 1, NL4-3, TZM-b1, 48 h; how it was run: as §1
[8] = test system: Human immunodeficiency virus 1; assay: Antiviral activity against HIV1 Du151.2 infected in human TZM-b1 cells assessed as inhibition of viral infection after 2 days postinfection by luciferase reporter gene assay; type: functional, organism-based; settings: Human immunodeficiency virus 1, Du151.2, TZM-b1, 48 h; how it was run: as §1
[9] = test system: Human immunodeficiency virus 1; assay: Inhibition of V3-speciifc monoclonal antibody 39F binding to HIV1 3B gp120 by ELISA-based competitive binding assay
[10] = test system: Human immunodeficiency virus 1; assay: Antiviral activity against HIV1 Q842.d12 infected in human TZM-b1 cells assessed as inhibition of viral infection after 2 days postinfection by luciferase reporter gene assay; type: functional, organism-based; settings: Human immunodeficiency virus 1, Q842.d12, TZM-b1, 48 h; how it was run: as §1
[11] = test system: Human immunodeficiency virus 1; assay: Antiviral activity against HIV1 WITO4160.33 infected in human TZM-b1 cells assessed as inhibition of viral infection after 2 days postinfection by luciferase reporter gene assay; type: functional, organism-based; settings: Human immunodeficiency virus 1, WITO4160.33, TZM-b1, 48 h; how it was run: as §1
[12] = test system: Human immunodeficiency virus 1; assay: Antiviral activity against HIV1 5768.4 infected in human TZM-b1 cells assessed as inhibition of viral infection after 2 days postinfection by luciferase reporter gene assay; type: functional, organism-based; settings: Human immunodeficiency virus 1, 5768.4, TZM-b1, 48 h; how it was run: as §1
[13] = test system: Human immunodeficiency virus 1; assay: Antiviral activity against HIV1 CAP244.2.00.D3 infected in human TZM-b1 cells assessed as inhibition of viral infection after 2 days postinfection by luciferase reporter gene assay; type: functional, organism-based; settings: Human immunodeficiency virus 1, CAP244.2.00.D3, TZM-b1, 48 h; how it was run: as §1
[14] = test system: Human immunodeficiency virus 1; assay: Antiviral activity against HIV1 RHPA4259.7 infected in human TZM-b1 cells assessed as inhibition of viral infection after 2 days postinfection by luciferase reporter gene assay; type: functional, organism-based; settings: Human immunodeficiency virus 1, RHPA4259.7, TZM-b1, 48 h; how it was run: as §1
[15] = test system: Human immunodeficiency virus 1; assay: Antiviral activity against HIV1 ZM109F.PB4 infected in human TZM-b1 cells assessed as inhibition of viral infection after 2 days postinfection by luciferase reporter gene assay; type: functional, organism-based; settings: Human immunodeficiency virus 1, ZM109F.PB4, TZM-b1, 48 h; how it was run: as §1
[16] = test system: Human immunodeficiency virus 1; assay: Antiviral activity against HIV1 REJO4541.67 infected in human TZM-b1 cells assessed as inhibition of viral infection after 2 days postinfection by luciferase reporter gene assay; type: functional, organism-based; settings: Human immunodeficiency virus 1, REJO4541.67, TZM-b1, 48 h; how it was run: as §1
[17] = test system: Human immunodeficiency virus 1; assay: Antiviral activity against HIV1 ZM197M.PB7 infected in human TZM-b1 cells assessed as inhibition of viral infection after 2 days postinfection by luciferase reporter gene assay; type: functional, organism-based; settings: Human immunodeficiency virus 1, ZM197M.PB7, TZM-b1, 48 h; how it was run: as §1
[18] = test system: Human immunodeficiency virus 1; assay: Antiviral activity against HIV1 SS1196.1 infected in human TZM-b1 cells assessed as inhibition of viral infection after 2 days postinfection by luciferase reporter gene assay; type: functional, organism-based; settings: Human immunodeficiency virus 1, SS1196.1, TZM-b1, 48 h; how it was run: as §1
[19] = test system: Human immunodeficiency virus 1; assay: Antiviral activity against HIV1 QH0515.1 infected in human TZM-b1 cells assessed as inhibition of viral infection after 2 days postinfection by luciferase reporter gene assay; type: functional, organism-based; settings: Human immunodeficiency virus 1, QH0515.1, TZM-b1, 48 h; how it was run: as §1
[20] = test system: Human immunodeficiency virus 1; assay: Antiviral activity against HIV1 ZM55F.PB28a infected in human TZM-b1 cells assessed as inhibition of viral infection after 2 days postinfection by luciferase reporter gene assay; type: functional, organism-based; settings: Human immunodeficiency virus 1, ZM55F.PB28a, TZM-b1, 48 h; how it was run: as §1
[21] = test system: Human immunodeficiency virus 1; assay: Antiviral activity against HIV1 Q168.a2 infected in human TZM-b1 cells assessed as inhibition of viral infection after 2 days postinfection by luciferase reporter gene assay; type: functional, organism-based; settings: Human immunodeficiency virus 1, Q168.a2, TZM-b1, 48 h; how it was run: as §1
[22] = test system: Human immunodeficiency virus 1; assay: Antiviral activity against HIV1 HXB2 infected in human TZM-b1 cells assessed as inhibition of viral infection after 2 days postinfection by luciferase reporter gene assay; type: functional, organism-based; settings: Human immunodeficiency virus 1, HXB2, TZM-b1, 48 h; how it was run: as §1
[23] = test system: Human immunodeficiency virus 1; assay: Inhibition of V3-speciifc monoclonal antibody 447-52 binding to HIV1 Ba-L gp120 by ELISA-based competitive binding assay
[24] = Ratio of inhibition of HIV1 […] envelope glycoprotein 120-mediated membrane fusion to inhibition of HIV1 (isolate YU2) envelope glycoprotein 120-mediated membrane fusion
[25] = test system: Human immunodeficiency virus 1; assay: Antiviral activity against HIV1 6535.3 infected in human TZM-b1 cells assessed as inhibition of viral infection after 2 days postinfection by luciferase reporter gene assay; type: functional, organism-based; settings: Human immunodeficiency virus 1, 6535.3, TZM-b1, 48 h; how it was run: as §1
[26] = test system: HOS; assay: Inhibition of HIV1 3B gp120/CD4 complex binding to CCR5 expressing HOS cells at […] after 1 hr by competitive binding assay; type: cell-based; settings: Human immunodeficiency virus 1
How it was run: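 HOS.CCR5 cells were plated on poly-D-lysine and held overnight at 37°C. Soluble CD4 (4.5 nM) was premixed 1:1 with gp120 (Ba-L or IIIB) for 15 min at room temperature. The complex was added to cells with compound at 5 µg/ml for 1 h at 37°C. Bound gp120 was detected with FITC anti-gp120 (1 h), washed three times in PBS, and read by fluorescence at 490/520 nm.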

[27] = test system: HOS; assay: Inhibition of HIV1 Ba-L gp120/CD4 complex binding to CCR5 expressing HOS cells at 5 µg/ml after 1 hr by competitive binding assay; settings: Human immunodeficiency virus 1
[28] = test system: Human immunodeficiency virus 1; assay: Inhibition of V3-speciifc monoclonal antibody 447-52D binding to HIV1 3B gp120 by ELISA-based competitive binding assay
[29] = test system: Human immunodeficiency virus 1; assay: Antiviral activity against HIV1 Q259.d2.17 infected in human TZM-b1 cells assessed as inhibition of viral infection after 2 days postinfection by luciferase reporter gene assay; type: functional, organism-based; settings: Human immunodeficiency virus 1, Q259.d2.17, TZM-b1, 48 h; how it was run: as §1
[30] = test system: Human immunodeficiency virus 1; assay: Antiviral activity against HIV1 Q23.71 infected in human TZM-b1 cells assessed as inhibition of viral infection after 2 days postinfection by luciferase reporter gene assay; type: functional, organism-based; settings: Human immunodeficiency virus 1, Q23.71, TZM-b1, 48 h; how it was run: as §1
[31] = Cytotoxicity against human TZM-bl cells after 2 days by trypan blue exclusion assay; type: cell-based; settings: 48 h
[32] = test system: Human immunodeficiency virus 1; assay: Antiviral activity against HIV1 Du422.1 infected in human TZM-b1 cells assessed as inhibition of viral infection after 2 days postinfection by luciferase reporter gene assay; type: functional, organism-based; settings: Human immunodeficiency virus 1, Du422.1, TZM-b1, 48 h; how it was run: as §1
[33] = test system: Human immunodeficiency virus 1; assay: Antiviral activity against HIV1 ZM214M.PL15 infected in human TZM-b1 cells assessed as inhibition of viral infection after 2 days postinfection by luciferase reporter gene assay; type: functional, organism-based; settings: Human immunodeficiency virus 1, ZM214M.PL15, TZM-b1, 48 h; how it was run: as §1
[34] = test system: Human immunodeficiency virus 1; assay: Antiviral activity against HIV1 Q769.d22 infected in human TZM-b1 cells assessed as inhibition of viral infection after 2 days postinfection by luciferase reporter gene assay; type: functional, organism-based; settings: Human immunodeficiency virus 1, Q769.d22, TZM-b1, 48 h; how it was run: as §1
[35] = molecular target: Envelope glycoprotein gp160 (Human immunodeficiency virus type 1 group M subtype B (isolate YU-2)(HIV-1)) (UniProt P35961); assay: Inhibition of HIV1 (isolate YU2) envelope glycoprotein 120-mediated membrane fusion between virus-transfected african green monkey COS cells and human TZM-bl cells by luciferase-based cell-cell fusion assay in presence of IC9564; settings: Human immunodeficiency virus type 1 (isolate YU2)
Envelope glycoprotein gp160 (Human immunodeficiency virus type 1 group M subtype B (isolate YU-2)(HIV-1)), sequence (P35961 whole entry, the tested form may be a part): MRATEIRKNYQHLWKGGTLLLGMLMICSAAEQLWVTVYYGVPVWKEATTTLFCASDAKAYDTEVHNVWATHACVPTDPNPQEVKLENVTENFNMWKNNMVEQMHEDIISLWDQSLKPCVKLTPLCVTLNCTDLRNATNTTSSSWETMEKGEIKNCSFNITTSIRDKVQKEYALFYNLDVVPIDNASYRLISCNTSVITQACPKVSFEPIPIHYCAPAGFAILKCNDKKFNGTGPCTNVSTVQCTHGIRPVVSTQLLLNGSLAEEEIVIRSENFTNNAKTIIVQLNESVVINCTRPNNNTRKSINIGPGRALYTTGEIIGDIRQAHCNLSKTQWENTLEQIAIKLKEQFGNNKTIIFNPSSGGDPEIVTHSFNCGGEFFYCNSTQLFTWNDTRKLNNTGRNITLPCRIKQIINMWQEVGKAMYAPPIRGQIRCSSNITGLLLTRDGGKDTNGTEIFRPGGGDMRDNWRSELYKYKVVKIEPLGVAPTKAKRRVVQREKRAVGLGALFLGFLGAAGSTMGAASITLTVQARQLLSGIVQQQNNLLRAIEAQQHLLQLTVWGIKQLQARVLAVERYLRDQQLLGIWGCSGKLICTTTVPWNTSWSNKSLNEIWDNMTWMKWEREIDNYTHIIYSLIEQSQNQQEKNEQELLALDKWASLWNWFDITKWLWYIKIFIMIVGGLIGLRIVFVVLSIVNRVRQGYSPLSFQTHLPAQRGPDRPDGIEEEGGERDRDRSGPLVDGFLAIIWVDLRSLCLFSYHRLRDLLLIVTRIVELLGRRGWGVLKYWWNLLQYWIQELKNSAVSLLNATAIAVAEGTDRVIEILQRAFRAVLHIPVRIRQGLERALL

| Compound | IC50 [1] [µM] | Activity [2] | IC50 [3] [µM] | IC50 [4] [µM] | IC50 [5] [µM] | IC50 [7] [µM] | IC50 [8] [µM] | IC50 [10] [µM] | IC50 [12] [µM] | IC50 [13] [µM] | IC50 [14] [µM] | IC50 [15] [µM] | IC50 [16] [µM] | IC50 [17] [µM] | IC50 [18] [µM] | IC50 [19] [µM] | IC50 [20] [µM] | IC50 [21] [µM] | IC50 [29] [µM] | IC50 [30] [µM] | also measured |
| --- | --- | --- | --- | --- | --- | --- | --- | --- | --- | --- | --- | --- | --- | --- | --- | --- | --- | --- | --- | --- | --- |
| C=C(C)[C@@H]1CC[C@]2(C(=O)NCCCCCCCC(=O)N[C@@H](CC(C)C)[C@H](O)CC(=O)O)CC[C@]3(C)[C@H](CC[C@@H]4[C@@]5(C)CC[C@H](O)C(C)(C)[C@@H]5CC[C@]43C)[C@@H]12 | 0.09 | Non-toxic | 0.75 | 0.31 | 0.08 | 0.1 | 0.81 | 0.81 | 0.67 | 1.21 | 0.82 | 0.81 | 1.07 | 0.09 | 0.21 | 1.26 | 0.75 | 0.62 | 0.25 | 1.61 | inhibition [6]: inactive; inhibition [9]: Dose-dependent effect; IC50 [11]: 0.39 µM; IC50 [22]: 0.08 µM; inhibition [23]: Active; Ratio [24]: 30; IC50 [25]: 7.3 µM; inhibition [26]: Active; inhibition [27]: Active; inhibition [28]: Dose-dependent effect; IC50 [31]: > 50 µM; IC50 [32]: 0.65 µM; IC50 [33]: 0.07 µM; IC50 [34]: 4.07 µM |
| C=C(C)[C@@H]1CC[C@]2(C(=O)NCCCCCCCNC(C)=O)CC[C@]3(C)[C@H](CC[C@@H]4[C@@]5(C)CC[C@H](O)C(C)(C)[C@@H]5CC[C@]43C)[C@@H]12 | 0.08 | Non-toxic | 0.79 | 0.38 | 0.14 | 0.11 | 0.19 | 0.39 | 0.45 | 0.4 | 0.64 | 0.4 | 0.85 | 0.09 | 0.22 | 1.05 | 0.34 | 0.31 | 0.28 | 0.45 | IC50 [11]: 0.14 µM; IC50 [22]: 0.07 µM; IC50 [25]: 1.03 µM; IC50 [31]: > 50 µM; IC50 [32]: 0.17 µM; IC50 [33]: 0.048 µM; IC50 [34]: 3.7 µM |
| Cc1ccc(-c2ccc3c(c2)C=C(C(=O)Nc2ccc(C[N+](C)(C)C4CCOCC4)cc2)CCC3)cc1 | – | – | – | – | – | – | – | – | – | – | – | – | – | – | – | – | – | – | – | – | Activity [35]: 0.053 ng/mL |
| enfuvirtide | 0.33 | Non-toxic | 1.67 | 1.74 | 2.23 | 1.91 | 0.45 | 2.45 | 1.45 | 1.83 | 0.76 | 0.09 | 1.11 | 2.23 | 1.02 | 2.23 | 0.71 | 0.78 | 1.01 | 0.91 | IC50 [31]: > 50 µM; IC50 [32]: 0.56 µM; IC50 [33]: 2.67 µM; IC50 [34]: 2.23 µM |
